In brackets after ≈: the same amount, converted by molar mass. Activity calls are given as the source filed them. The rule behind the calls is not given here.
Columns and labels:
[1] = tested on: Mycobacterium tuberculosis variant bovis BCG; experiment: Antimycobacterial activity against Mycobacterium bovis BCG ATCC 35734 at 100 ug/ml after 8 days by microplate Alamar blue assay; format: functional, organism-based
In short: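 MABA in 7H12 (M. abscessus, M. bovis BCG) or 7H9 (others). Pre-dye incubation: M. abscessus 37 °C 3 days; BCG 37 °C 7 days; M. chelonae 30 °C 3 days; M. marinum 30 °C 5 days; M. avium and M. kansasii 37 °C 6 days. Then 20% Tween80 plus Alamar blue added: 4 h (abscessus), 6 days (chelonae), 1 day (others). Tested at 100 μg/mL.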

[2] = tested on: Mycobacterium tuberculosis; experiment: Antimycobacterial activity against cycloserine-resistant Mycobacterium tuberculosis ATCC 35826; format: functional
In short: (§1)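 Strain (H37Rv or ATCC single-drug-resistant isolates) grown to late log phase in 7H9 with 0.2% glycerol, 0.05% Tween80, 10% OADC. Cells washed into PBS, passed through 8 μm filter, frozen; CFU titred on 7H11 agar. MABA MIC is the lowest concentration giving ≥90% growth inhibition versus untreated controls.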

[3] = tested on: Mycobacterium tuberculosis; experiment: Antimycobacterial activity against kanamycin-resistant Mycobacterium tuberculosis ATCC 35827; format: functional; in short: as §1
[4] = tested on: Mycobacterium tuberculosis; experiment: Antimycobacterial activity against streptomycin-resistant Mycobacterium tuberculosis ATCC 35820; format: functional; in short: as §1
[5] = tested on: Mycobacterium tuberculosis; experiment: Antimycobacterial activity against isoniazid-resistant Mycobacterium tuberculosis ATCC 35822; format: functional; in short: as §1
[6] = tested on: Mycobacterium tuberculosis; experiment: Antimycobacterial activity against rifampin-resistant Mycobacterium tuberculosis ATCC 35838; format: functional; in short: as §1

SMILES: O=c1cc(-c2ccccc2)c2ccc(Cl)cc2o1
- Activity [1]: inactive
- MIC90 [2]: 47.3 µg/mL (≈ 184 µM)
- MIC90 [3]: 47.4 µg/mL (≈ 185 µM)
- MIC90 [4]: 46.9 µg/mL (≈ 183 µM)
- MIC90 [5]: 76.5 µg/mL (≈ 298 µM)
- MIC90 [6]: 45.4 µg/mL (≈ 177 µM)

SMILES: CCOC(=O)c1c(-c2ccccc2)c2ccc(Cl)cc2oc1=O
- Activity [1]: inactive
- MIC90 [2]: 47.3 µg/mL (≈ 144 µM)
- MIC90 [3]: 43.9 µg/mL (≈ 134 µM)
- MIC90 [4]: 46.9 µg/mL (≈ 143 µM)
- MIC90 [5]: 31.7 µg/mL (≈ 96.4 µM)
- MIC90 [6]: 44.7 µg/mL (≈ 136 µM)

SMILES: O=c1cc(-c2ccccc2)c2cc(Cl)ccc2o1
- Activity [1]: inactive

SMILES: CCOC(=O)c1c(-c2ccccc2)c2cc(Cl)ccc2oc1=O
- Activity [1]: inactive
- MIC90 [2]: > 100 µg/mL
- MIC90 [3]: > 100 µg/mL
- MIC90 [4]: 49.5 µg/mL (≈ 151 µM)
- MIC90 [5]: 44.7 µg/mL (≈ 136 µM)
- MIC90 [6]: 46.6 µg/mL (≈ 142 µM)

SMILES: N[C@@H]1CONC1=O [CYCLOSERINE]
- MIC90 [2]: > 10.2 µg/mL
- MIC90 [3]: 4.9 µg/mL (≈ 48 µM)
- MIC90 [4]: 4.9 µg/mL (≈ 48 µM)
- MIC90 [5]: 5 µg/mL (≈ 49 µM)
- MIC90 [6]: 4.8 µg/mL (≈ 47 µM)

SMILES: NNC(=O)c1ccncc1 [ISONIAZID]
- MIC90 [2]: 0.04 µg/mL (≈ 0.292 µM)
- MIC90 [3]: 0.07 µg/mL (≈ 0.51 µM)
- MIC90 [4]: 0.03 µg/mL (≈ 0.219 µM)
- MIC90 [5]: > 2.19 µg/mL
- MIC90 [6]: 0.03 µg/mL (≈ 0.219 µM)

SMILES: NC[C@H]1O[C@H](O[C@H]2[C@H](O)[C@@H](O[C@H]3O[C@H](CO)[C@@H](O)[C@H](N)[C@H]3O)[C@H](N)C[C@@H]2N)[C@H](O)[C@@H](O)[C@@H]1O [KANAMYCIN]
- MIC90 [2]: 1.12 µg/mL (≈ 2.31 µM)
- MIC90 [3]: > 25 µg/mL
- MIC90 [4]: 0.76 µg/mL (≈ 1.57 µM)
- MIC90 [5]: 0.72 µg/mL (≈ 1.49 µM)
- MIC90 [6]: 0.73 µg/mL (≈ 1.51 µM)

SMILES: O=[N+]([O-])c1cn2c(n1)OC[C@@H](OCc1ccc(OC(F)(F)F)cc1)C2 [PRETOMANID]
- MIC90 [2]: 0.18 µg/mL (≈ 0.501 µM)
- MIC90 [3]: 0.34 µg/mL (≈ 0.946 µM)
- MIC90 [4]: 0.17 µg/mL (≈ 0.473 µM)
- MIC90 [5]: 0.05 µg/mL (≈ 0.139 µM)
- MIC90 [6]: 0.07 µg/mL (≈ 0.195 µM)

SMILES: CO[C@H]1/C=C/O[C@@]2(C)Oc3c(C)c(O)c4c(O)c(c(/C=N/N5CCN(C)CC5)c(O)c4c3C2=O)NC(=O)/C(C)=C\C=C\[C@H](C)[C@H](O)[C@@H](C)[C@@H](O)[C@@H](C)[C@H](OC(C)=O)[C@@H]1C [RIFAMPIN]
- MIC90 [2]: 0.02 µg/mL (≈ 0.0243 µM)
- MIC90 [3]: 0.02 µg/mL (≈ 0.0243 µM)
- MIC90 [4]: 0.09 µg/mL (≈ 0.109 µM)
- MIC90 [5]: 0.04 µg/mL (≈ 0.0486 µM)
- MIC90 [6]: > 3.29 µg/mL

SMILES: CN[C@@H]1[C@H](O[C@H]2[C@H](O[C@H]3[C@H](O)[C@@H](O)[C@H](N=C(N)N)[C@@H](O)[C@@H]3N=C(N)N)O[C@@H](C)[C@]2(O)C=O)O[C@@H](CO)[C@H](O)[C@H]1O [STREPTOMYCIN]
- MIC90 [2]: 0.53 µg/mL (≈ 0.911 µM)
- MIC90 [3]: 1.48 µg/mL (≈ 2.54 µM)
- MIC90 [4]: > 9.31 µg/mL
- MIC90 [5]: 0.56 µg/mL (≈ 0.963 µM)
- MIC90 [6]: 0.47 µg/mL (≈ 0.808 µM)

Source: ChEMBL document CHEMBL2429835
